Measured values as given in ChEMBL document CHEMBL1667799, “HIV-1 integrase strand-transfer inhibitors: design, synthesis and molecular modeling investigation” (Eur J Med Chem, 2011).

Key:
[1] = target: Human immunodeficiency virus type 1 integrase (Human immunodeficiency virus 1, UniProt Q7ZJM1); assay: Inhibition of HIV-1 integrase after 1 hr by ELISA
[2] = test system: Human immunodeficiency virus 1; assay: Antiviral activity against HIV1 3B infected in human MT4 cells assessed as inhibition of virus-induced cytopathic effect by MTT assay; assay type: functional, organism-based; settings: Human immunodeficiency virus 1, 3B
Summary of the method: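 HIV-1 IIIB stock titrated on MT-4 cells to set CCID50. MT-4 cells infected with 100–300 CCID50 in presence of five-fold serial drug dilutions. Viability read by MTT reduction to formazan, measured spectrophotometrically. EC50 is concentration giving 50% protection against viral CPE. Values are averages ± SD.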

[3] = Cytotoxicity against human MT4 cells by MTT assay; assay type: cell-based
Summary of the method: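 MT-4 cell viability read by MTT reduction to formazan by mitochondrial dehydrogenase, measured spectrophotometrically, across drug dilutions. CC50 is concentration reducing MT-4 viability by 50%. Values are averages ± SD.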

[4] = Selectivity index, ratio of CC50 for human MT4 cells to EC50 for HIV13B; assay type: toxicity, cell-based; settings: read-out: Ratio CC50/EC50
Summary of the method: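 Index calculated as CC50/EC50. CC50 is the concentration reducing MT-4 viability by 50%. EC50 is 50% protection against HIV-1 IIIB CPE after infection with 100–300 CCID50, across five-fold serial dilutions. Both are read by MTT assay.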

[5] = target: Human immunodeficiency virus type 1 integrase (Human immunodeficiency virus 1) (UniProt Q7ZJM1)
Sequence of Human immunodeficiency virus type 1 integrase (Human immunodeficiency virus 1) (Q7ZJM1 as listed by the source): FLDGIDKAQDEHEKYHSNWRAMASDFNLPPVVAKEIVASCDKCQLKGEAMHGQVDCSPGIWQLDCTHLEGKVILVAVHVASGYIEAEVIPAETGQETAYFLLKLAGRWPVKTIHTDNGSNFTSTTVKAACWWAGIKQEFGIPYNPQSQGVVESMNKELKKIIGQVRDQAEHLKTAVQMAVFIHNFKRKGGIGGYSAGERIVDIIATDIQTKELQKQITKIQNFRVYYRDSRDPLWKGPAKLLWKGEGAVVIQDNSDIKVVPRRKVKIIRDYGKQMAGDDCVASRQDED

Sequence of Human immunodeficiency virus type 1 integrase (Q7ZJM1 whole entry): as the sequence (Q7ZJM1 as listed by the source) above

Structure (SMILES) | IC50 [1] | EC50 [2] | CC50 [3] | selectivity ratio [4] | C50 [5]
CCOC(=O)/C(O)=C/C(=O)c1cn(Cc2ccc(F)cc2)c2cc(OC)cc(OC)c12 | 2.79 µM | 2.48 µM | 55.4 µM | 22 | 1.29 µM
CCOC(=O)/C(O)=C/C(=O)c1cn(Cc2ccc(F)cc2)c2c(OC)cc(OC)cc12 | 18.1 µM | > 62.1 µM | 62.1 µM | < 1 | 34.9 µM
COc1cc(OC)c2c(c1)c(C(=O)/C=C(\O)C(=O)O)cn2Cc1ccc(F)cc1 | 0.251 µM | 8.51 µM | 58.5 µM | 7 | 0.006 µM
CCOC(=O)/C(O)=C/C(=O)c1cn(Cc2ccc(F)cc2)c2c(OC)ccc(OC)c12 |  |  |  |  | 0.66 µM
CCOC(=O)/C(O)=C/C(=O)c1cn(Cc2ccc(F)cc2)c2c(OC)c(OC)ccc12 | 7.41 µM | 10.4 µM | 119 µM | 11 | 17.4 µM
CCOC(=O)/C(O)=C/C(=O)c1cn(Cc2ccc(F)cc2)c2cc(OC)c(OC)cc12 | 4.4 µM | > 21.8 µM | 21.8 µM | < 1 | 7.69 µM
COc1cc(OC)c2c(C(=O)/C=C(\O)C(=O)O)cn(Cc3ccc(F)cc3)c2c1 | 0.47 µM | 3.2 µM | 20.7 µM | 6 | 0.28 µM
COc1cc2c(C(=O)/C=C(\O)C(=O)O)cn(Cc3ccc(F)cc3)c2cc1OC | 0.547 µM | 10.5 µM | 65.5 µM | 6 | 0.119 µM
COc1ccc2c(C(=O)/C=C(\O)C(=O)O)cn(Cc3ccc(F)cc3)c2c1OC | 3.55 µM | 14.7 µM | 130 µM | 9 | 6.37 µM
COc1cccc2c1c(C(=O)/C=C(\O)C(=O)O)cn2Cc1ccc(F)cc1 |  |  |  | 70 | 0.14 µM
COc1ccc2c(c(C(=O)/C=C(\O)C(=O)O)cn2Cc2ccc(F)cc2)c1OC | 1.45 µM | 1.21 µM | 126 µM | 104 | 0.047 µM
Cc1nnc(C(=O)NC(C)(C)c2nc(C(=O)NCc3ccc(F)cc3)c(O)c(=O)n2C)o1 |  |  | > 18 µM |  | 
CCOC(=O)/C(O)=C/C(=O)c1cn(Cc2ccc(F)cc2)c2ccc(OC)c(OC)c12 | 0.9 µM | 3.96 µM | 111 µM | 28 | 0.015 µM
